Measurements reported in ChEMBL document CHEMBL4513216, “Probing the Open Global Health Chemical Diversity Library for Multistage-Active Starting Points for Next-Generation Antimalarials” (ACS Infect Dis, 2020).

Assay: Toxicity liver stage against HepG2, at 10uM
Assay type: cell-based
Parameters: test concentration 10 uM, cell line HepG2-A16-CD81EGFP
Conditions: human, HepG2-A16-CD81EGFP cells; read-out: INHIBITION
How it was run: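 Uninfected HepG2-A16-CD81EGFP cells, 3 × 10^3 per well, 1536-well, plated on prespotted compound at 10 μM final, parasite-free screening media added to match infected plates; puromycin 10 μM positive, DMSO 0.5% negative; run in parallel with 48 h PbLuc assay at 37 °C, 5% CO2; viability by CellTiter-Glo luminescence, normalized to controls.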

Row | SMILES | cytotoxicity at 10 µM
1 | Cc1ccc(-c2cn3c(n2)CO[C@@H](CNCc2cccnc2)C3)cc1 | -105%
2 | FC(F)(F)c1ccc(CNC[C@H]2COCc3nc4cccnc4n32)cc1 | 8.04%
3 | COc1ccccc1-c1nnc([C@H]2CCN(C(C)=O)C2)o1 | 4.71%
4 | O=C(Cc1noc(C(=O)NCC2CC2)n1)Nc1cccc(C(F)(F)F)c1 | 8.13%
5 | COCCn1cnc2ccc(NC(=O)C(C)C)cc2c1=O | -9.46%
6 | O=C(NCc1cccs1)NCC(O)(c1cccs1)C1CC1 (stereo not given) | 1.66%
7 | Cc1ccoc1C(=O)N1CCCc2c(c(=O)n(C)n2C)C1 | 11.7%
8 | COCc1nnn2c1CN(C(=O)c1c[nH]cn1)CCC2 | 2.02%
9 | COCc1nn(C)c2c1CN(C(=O)c1ccno1)CC2 | 12.7%
10 | O=C([C@@H]1CC[C@@H]2[C@@H](CCN2c2ncccn2)O1)N1CCCO1 | 8.79%
11 | CCn1ncc2c1C(COC)CN(Cc1ccco1)C2 (stereo not given) | 7.1%
12 | O=C([C@H]1CCCO1)N1CCc2ncnc(C3CC3)c2CC1 | 4.79%
13 | Cc1nnc2ccc(N3CCC(C(=O)Nc4nccs4)CC3)nn12 | 3.89%
14 | CCOc1ccc(NC(C)=O)cc1S(=O)(=O)Nc1nccs1 | -8.2%
15 | Cc1ocnc1C(=O)N(C)[C@@H]1CCC[C@@H](N2CCCC2)[C@@H]1O | -3.7%
16 | Cc1cc(N(C)C)nc(C2COCCN2Cc2csc(C)n2)n1 (stereo not given) | 1.75%
17 | Cc1cc(C(=O)NCc2ccc(-c3n[nH]cc3C(=O)N(C)C)cc2)on1 | 4.29%
18 | Cc1cc(-c2cnc(NC3CC3)nc2-c2ccc(C)o2)on1 | 2.26%
19 | Cc1cc(OCC(N)=O)ccc1NC(=O)C(C)Cc1ccccc1F (stereo not given) | -0.0944%
20 | COc1c(C2CCCN2Cc2nnc(C3CC3)o2)c(C)nn1C (stereo not given) | -9.29%
21 | Cc1cccc(S(=O)(=O)NC2CCN(CC(F)(F)F)C2)c1 (stereo not given) | 0.741%
22 | Cc1nc(-c2ccc(S(=O)(=O)N3CCSC3)cc2)co1 | 17.2%

Row | SMILES | cytotoxicity at 10 µM
23 | CCNC(=O)CS(=O)(=O)NC1CCC(C)CC1 (stereo not given) | -4.57%
24 | Cc1noc(C)c1CNCC1CNc2ccnn2C1 (stereo not given) | -2.72%
25 | Cc1csc(CCNc2ccc(C#N)cc2F)n1 | 2.17%
26 | CN(C)c1ccccc1CN1CCCCC1CNS(C)(=O)=O (stereo not given) | 0.212%
27 | COc1ccc(COCC(=O)N2CCC(c3nncn3C)CC2)cc1 | 4.9%
28 | Cn1cnnc1C1CCN(C(=O)COCc2ccccc2Cl)CC1 | -6.07%
29 | Cc1csc(CNC(=O)NCC(O)c2ccc(F)c(F)c2)n1 (stereo not given) | 2.51%
30 | CCC(C)C(=O)NCc1cccc(OCCN(C)C2CCOCC2)c1 (stereo not given) | -0.114%
31 | CSCCNC(=O)c1cc(Br)cn1C(C)C | -1.16%
32 | CC(C)C1CN(C(=O)c2ccc3nccnc3c2)CCS1 (stereo not given) | 5.02%
33 | N#Cc1ncn(CCC(=O)Nc2cccc(Cl)c2)n1 | -152%
34 | Cc1cc(NC(=O)C(C)Nc2cccc(COCc3ccco3)c2)on1 (stereo not given) | -2.41%
35 | COc1cc2c(cc1OC)S(=O)(=O)N(Cc1cc(C)on1)C2=O | 11.3%
36 | Cn1cc(CNC2CCOCC2)c(-c2cc3ccccc3o2)n1 | -45.1%
37 | CCc1n[nH]c(=O)c(C(=O)N2CCSCC2)c1CC | 19.5%
38 | Cc1ccc(C(=O)N(C)C)cc1NC(=O)COCC1CC1 | 2.95%
39 | O=C1CCc2cc(S(=O)(=O)NC(=O)c3ccc4c(c3)OCO4)ccc2N1 | -17.8%
40 | N#Cc1ccccc1CNC(C(=O)N1CCOCC1)c1ccccc1 (stereo not given) | 11%
41 | Cn1c2ncccc2c(=O)n1CC(=O)NCCc1c(F)cccc1F | -5.33%
42 | Cc1cccc(NC(=O)N2CCN(Cc3nnc(C(C)C)o3)CC2)c1 | -1.02%
43 | CCCN1CCC(Nc2nc(C)ns2)CC1 | -8.92%
44 | CN(C(=O)Nc1nncs1)C1CCN(c2ccccc2Cl)C1=O (stereo not given) | -7.04%

Row | SMILES | cytotoxicity at 10 µM
45 | CCS(=O)(=O)CCNC(=O)NC(C)c1cc(C)sc1C (stereo not given) | -3.4%
46 | COc1cc(CN(C)Cc2ccncc2)c(SC)cc1OC | 5.54%
47 | CO[C@H]1CN(C(=O)OC(C)(C)C)CC1NCc1ccn(C)c1 (stereo not given in full) | -45.9%
48 | CC(C)C(=O)NS(=O)(=O)c1ccc2c(c1)N(C)CCC2 | -0.447%
49 | Cc1nccn1-c1ccc(CNC(=O)c2ccc([S+](C)[O-])cc2)cn1 (stereo not given) | -18.1%
50 | CC(C)N1CCC(N(C)c2ccnc(N(C)C)n2)CC1 | -3.3%
51 | Cc1nonc1C(=O)N1CCc2c(ncn2CCc2ccccc2)C1 | -0.207%
52 | Cc1cc(C(=O)N2CC[C@H]3[C@H]2CCN3S(C)(=O)=O)c(C)o1 | -83.1%
53 | CCN(C)c1ncnc2c1CCN(c1ccc(C)nn1)CC2 | -94.7%
54 | CC(=O)N1CCC2(CC1)c1ncc(-c3ccc(F)cc3)n1CCN2C | -101%
55 | O=C([C@H]1CCCO1)N1CC[C@H](O)[C@@H]1Cc1cccnc1 | -105%
56 | COCCCn1c(CN2CCSCC2)cnc1S(=O)(=O)C1CCCC1 | -3.89%
57 | COCCCC1(C(=O)O)CCCN(C(=O)c2ccc(Cl)cc2F)C1 (stereo not given) | -0.37%
58 | CC[C@H](N)C(=O)Nc1nn(CC(F)(F)F)c2cc(OC(C)C)ccc12 | -2.8%
59 | Cc1ccccc1OC1(C(=O)O)CCN(C(=O)CCc2ccco2)CC1 | 1.5%
60 | CCN(CC)CCN(C)Cc1cn(C)nc1-c1ccc2c(c1)OCCO2 | 2.95%
61 | CCS(=O)(=O)N1CCC2(CCCN(Cc3ccc(F)c(F)c3)C2=O)C1 (stereo not given) | 17.6%
62 | Cc1nc[nH]c1-c1nccn1CCN1CCCOC1=O | -2.32%
63 | CNc1ncc(CN(C)C(=O)c2c[nH]nc2-c2cccc(F)c2)cn1 | -4.69%
64 | CSCCNC(=O)c1coc(COc2ccc3sc(C)nc3c2)n1 | -1.51%
65 | Cc1ccc([C@@H]2CN(C(=O)c3ccccc3C)C[C@H]2N(C)C)cc1 | -8.29%
66 | Cc1n[nH]c(C)c1-c1c(C#N)c(N)nc2c1CCc1[nH]ccc1-2 | 2.83%

Row | SMILES | cytotoxicity at 10 µM
67 | CN1[C@@H](c2ccccc2)[C@@H](C(=O)NCc2ccncc2)C[C@@]1(C)C(=O)O | -40.6%
68 | CCOC(=O)c1coc(N2CCC(C(C)N3CCCC3)CC2)n1 (stereo not given) | -1.89%
69 | COc1ncc(CN2CCC3(CCNC(=O)CC3)CC2)cn1 | -144%
70 | O=C(NCc1cccc(C(F)(F)F)c1)C(c1cccnc1)N1CCCC1 (stereo not given) | 6.63%
71 | Cn1cc(CN2CC[C@@H]3[C@@H](CCC(=O)N3CC3CCNCC3)C2)cn1 | 1.73%
72 | Cn1ccnc1CN1CCC(c2nc3ccccc3n2C)CC1 | 1.42%
73 | CN(Cc1nccn1C)C(=O)c1cccc(CCC(C)(C)O)c1 | 1.26%
74 | NC(=O)NCC(=O)N1CCCC(c2nccn2Cc2ccncc2)C1 (stereo not given) | 5.07%
75 | Cc1nccn1CCN(C)c1nc(-c2ccc(Cl)cc2)nc2c1CNC2 | -29.5%
76 | Cc1ncsc1CCN(C)C(=O)CN1CCCCC1=O | -14.8%
77 | CCCSCC(=O)N1CCN(c2ccc(OC)cc2)CC1C (stereo not given) | -166%
78 | O=C(c1cc[nH]n1)N1CCc2ncnc(NCc3ccccn3)c2CC1 | -10.5%
79 | CCN(C)C[C@@H]1CN(S(=O)(=O)c2ccc(OC)cc2)C[C@@H]1CO | 14.8%
80 | O=c1[nH]nc(CCCN2CCOCC2)n1-c1ccc(F)cc1F | 4.54%
81 | CCN(CC)C1COc2ccc(Br)cc2C1=O (stereo not given) | -7.16%
82 | CCn1cc(CNCc2ccc(C(=O)OC)cc2)c(C)n1 | -3.78%
83 | COCCCNC(=O)CN(C)C(=O)c1ccc(-n2cccc2)cc1O | -13.5%
84 | OCCn1cc(CN2CCN(CCOc3ccc(F)cc3)CC2)cn1 | -11.1%
85 | OC(COCc1ccccc1)CN1CC(n2cccn2)C1 (stereo not given) | 1.95%
86 | O=C(Cc1cccc(F)c1)NCCNCc1ccc2c(c1)CCO2 | -12.5%
87 | c1ncn(CC2CCCCN2Cc2csc(C3CCCC3)n2)n1 (stereo not given) | -6.44%
88 | COc1c(C2CCCN2Cc2c(C)noc2C)c(C)nn1C (stereo not given) | 5.73%

Row | SMILES | cytotoxicity at 10 µM
89 | COc1ccc(CCN2CCCC(Cn3nc(C)nc3C)C2)cc1 (stereo not given) | -3.34%
90 | c1ccc(Cn2cc(CNC3CCc4ncnn4C3)cn2)cc1 (stereo not given) | -1.61%
91 | c1ccc(CCN2CCOC(Cn3cccn3)C2)nc1 (stereo not given) | -4.48%
92 | CCc1nc(CN2CCN(C(=O)C3CCCCC3)CC2)cs1 | 3.64%
93 | COC[C@@]12CCC[C@@H]1CN(C(=O)Cc1ccccn1)C2 | -96.7%
94 | CN(C)Cc1noc2c1CN(C(=O)c1ccncc1)CC2 | -1.28%
95 | O=c1ccc2c(n1Cc1cccnc1)CCN(C1CCOC1)CC2 (stereo not given) | 9.58%
96 | c1cc2c(cc1CN1C[C@@H]3COC[C@@H](N4CCCC4)[C@@H]3C1)OCO2 | 4.62%
97 | Cc1cccc(CN2CCS(=O)(=O)[C@@H]3CCN(S(C)(=O)=O)CC[C@@H]32)n1 | -3.34%
98 | CC(=O)N1CCO[C@@H]2CN(Cc3ccccc3F)C[C@@H]2C1 | -108%
99 | CN(C)C(=O)COCC1CN(Cc2ccco2)Cc2ncn(C)c21 (stereo not given) | -7.86%
100 | CN1C(=O)C2(CCN(C(=O)c3ccccc3)CC2)c2cc(F)ccc21 | -106%
101 | CN(C)S(=O)(=O)N1CC[C@]2(C[C@@H](OCc3ccccn3)CO2)C1 | 10.1%
102 | CN1CCN(C2COC3(CCN(c4ccc(C#N)cc4)CC3)C2)CC1 (stereo not given) | 8.95%
103 | Fc1ccc(CN2CCc3ncnc(C4CC4)c3CC2)cc1 | -147%
104 | Cc1noc([C@H]2C[C@@H]3CCN(c4nnc(C)s4)C[C@H]3O2)n1 | 3.55%
105 | Cc1ccc(C(=O)N2CCN3C[C@H](Oc4cccnc4)C[C@H]3C2)cn1 | 4.66%
106 | CC(C)N1CCn2c(COCC3CCOCC3)cnc2C1C (stereo not given) | 8.22%
107 | CC(c1ccc2c(c1)OCO2)n1cc2nc(N(C)C)[nH]cc-2c1=O (stereo not given) | -2.72%
108 | OCC1N(Cc2ccc(F)cc2)C2CCC1(O)CC2 (stereo not given) | 8.05%
109 | Cc1ccc(N(Cc2ccco2)C(=O)Cc2cc(=O)n(C)[nH]2)cc1 | -152%
110 | N#Cc1ccc(C(=O)O)nc1C=Cc1cccc(Br)c1 | 5.09%
